Reference: ChEMBL document CHEMBL1122051 (J Med Chem, 1982)

Legend:
L5178Y [1] = assay: Inhibitory activity against murine tumor cells (L5178Y/S); type: functional, Mus musculus
Outline: (§1)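 L5178Y murine leukemia cells, MTX-sensitive (S) and MTX-resistant (R), kept in log-phase growth at 37 °C in RPMI-1640 with 10% fetal calf serum and 1% penicillin-streptomycin. Doubling times were 11-12 h (S) and 15-18 h (R). Cells seeded at 4.0-6.0 × 10^4 cells/mL, duplicate wells, at least six concentrations, final DMSO <2%. Untreated and DMSO controls included; cells counted by Coulter counter.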

L5178Y [2] = assay: Inhibitory activity against murine tumor cells (L5178Y/R); type: functional, Mus musculus; outline: as §1
L5178Y [3] = assay: Inhibitory action against murine tumor cells (L5178Y/S); type: functional, Mus musculus; outline: as §1
L5178Y [4] = assay: Inhibitory action against murine tumor cells (L5178Y/R); type: functional, Mus musculus; outline: as §1
[5] = Partition coefficient (logP); type: physicochemical; settings: octanol/water
Outline: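 Octanol/water partitioning. The protonated form was partitioned between octanol and 0.1 N HCl. The neutral form was partitioned between octanol and 0.1 N NaOH.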

SMILES: Nc1ccc(Cc2cnc(N)nc2N)cc1
- Log 1/C (L5178Y [1]): 4.65
- Log 1/C (L5178Y [2]): 3.58

SMILES: CCCCCCOc1cccc(Cc2cnc(N)nc2N)c1
- Log 1/C (L5178Y [1]): 5.3
- Log 1/C (L5178Y [2]): 5.16

SMILES: COCCOc1ccc(Cc2cnc(N)nc2N)cc1
- Log 1/C (L5178Y [1]): 4.77
- Log 1/C (L5178Y [2]): 3.08

SMILES: Nc1ncc(Cc2cccc(OCc3ccccc3)c2)c(N)n1
- Log 1/C (L5178Y [1]): 5.91
- Log 1/C (L5178Y [2]): 4.7

SMILES: CCCCOCc1cccc(Cc2cnc(N)nc2N)c1
- Log 1/C (L5178Y [1]): 5.74
- Log 1/C (L5178Y [2]): 3.93

SMILES: NC(=O)COc1cccc(Cc2cnc(N)nc2N)c1
- Log 1/C (L5178Y [3]): 4.91
- Log 1/C (L5178Y [4]): 3.14

SMILES: COCc1cccc(Cc2cnc(N)nc2N)c1
- Log 1/C (L5178Y [1]): 5.28
- Log 1/C (L5178Y [2]): 3.65

SMILES: Nc1ncc(Cc2ccc(OC(F)(F)F)cc2)c(N)n1
- Log 1/C (L5178Y [1]): 5.24
- Log 1/C (L5178Y [2]): 4.46

SMILES: Nc1ncc(Cc2cccc(CO)c2)c(N)n1
- Log 1/C (L5178Y [1]): 4.97
- Log 1/C (L5178Y [2]): 2.98

SMILES: Nc1ncc(Cc2ccccc2)c(N)n1
- Log 1/C (L5178Y [1]): 5.24
- Log 1/C (L5178Y [2]): 3.88

SMILES: Nc1ncc(Cc2cccc(C(F)(F)F)c2)c(N)n1
- Log 1/C (L5178Y [1]): 5.63
- Log 1/C (L5178Y [2]): 4.37

SMILES: Nc1ncc(Cc2cccc(Cl)c2)c(N)n1
- Log 1/C (L5178Y [1]): 5.39
- Log 1/C (L5178Y [2]): 3.85

SMILES: Cc1cccc(Cc2cnc(N)nc2N)c1
- Log 1/C (L5178Y [1]): 5.5
- Log 1/C (L5178Y [2]): 4.15

SMILES: Nc1ncc(Cc2cc(CO)cc(CO)c2)c(N)n1
- Log 1/C (L5178Y [1]): 3.79
- Log 1/C (L5178Y [2]): 2.49

SMILES: CCCCCCCCOc1cccc(Cc2cnc(N)nc2N)c1
- Log 1/C (L5178Y [1]): 5.12
- Log 1/C (L5178Y [2]): 4.92

SMILES: Nc1ncc(Cc2cccc(I)c2)c(N)n1
- Log 1/C (L5178Y [1]): 5.86
- Log 1/C (L5178Y [2]): 4.36

SMILES: Cc1ccc(Cc2cnc(N)nc2N)cc1
- Log 1/C (L5178Y [1]): 5.26
- Log 1/C (L5178Y [2]): 4.21

SMILES: COCCOc1ccc(Cc2cnc(N)nc2N)cc1OCCOC
- Log 1/C (L5178Y [1]): 5.06
- Log 1/C (L5178Y [2]): 3.28

SMILES: CC1(C)N=C(N)N=C(N)N1c1ccc(CCCCc2ccc(S(=O)(=O)F)cc2Cl)c(Cl)c1
- logP [5]: 2.4

SMILES: CCCCCCCOc1ccc(Cc2cnc(N)nc2N)cc1
- Log 1/C (L5178Y [1]): 5.13
- Log 1/C (L5178Y [2]): 5.67

SMILES: COCCOc1cccc(Cc2cnc(N)nc2N)c1
- Log 1/C (L5178Y [1]): 5.2
- Log 1/C (L5178Y [2]): 3.7

SMILES: COc1ccc(Cc2cnc(N)nc2N)cc1OC [DIAVERIDINE]
- Log 1/C (L5178Y [1]): 5.41
- Log 1/C (L5178Y [2]): 3.54

SMILES: Nc1ncc(Cc2cccc(Br)c2)c(N)n1
- Log 1/C (L5178Y [1]): 5.52
- Log 1/C (L5178Y [2]): 4.12

SMILES: CS(=O)(=O)Oc1cccc(Cc2cnc(N)nc2N)c1
- Log 1/C (L5178Y [3]): 5.28
- Log 1/C (L5178Y [4]): 3.34

SMILES: Nc1ncc(Cc2ccc(Br)cc2)c(N)n1
- Log 1/C (L5178Y [1]): 5.38
- Log 1/C (L5178Y [2]): 3.98

SMILES: Nc1ncc(Cc2cccc(O)c2)c(N)n1
- Log 1/C (L5178Y [1]): 4.89
- Log 1/C (L5178Y [2]): 3.09

SMILES: COc1cccc(Cc2cnc(N)nc2N)c1
- Log 1/C (L5178Y [1]): 5.06
- Log 1/C (L5178Y [2]): 3.63

SMILES: COc1ccc(Cc2cnc(N)nc2N)cc1
- Log 1/C (L5178Y [1]): 5.1
- Log 1/C (L5178Y [2]): 3.52

SMILES: CN(C)c1ccc(Cc2cnc(N)nc2N)cc1
- Log 1/C (L5178Y [1]): 4.95
- Log 1/C (L5178Y [2]): 4.02

SMILES: COCCOc1c(OC)cc(Cc2cnc(N)nc2N)cc1OC [TETROXOPRIM]
- Log 1/C (L5178Y [1]): 4.2
- Log 1/C (L5178Y [2]): 3.16

SMILES: CCCCOc1cccc(Cc2cnc(N)nc2N)c1
- Log 1/C (L5178Y [1]): 5.74
- Log 1/C (L5178Y [2]): 4.99

SMILES: CCCCOc1ccc(Cc2cnc(N)nc2N)cc1
- Log 1/C (L5178Y [1]): 5.37
- Log 1/C (L5178Y [2]): 4.83

SMILES: CCCCCCCOc1cccc(Cc2cnc(N)nc2N)c1
- Log 1/C (L5178Y [1]): 5.1
- Log 1/C (L5178Y [2]): 4.61

SMILES: Nc1ncc(Cc2cccc(F)c2)c(N)n1
- Log 1/C (L5178Y [1]): 5.27
- Log 1/C (L5178Y [2]): 3.61

SMILES: COc1cc(Cc2cnc(N)nc2N)cc(OC)c1
- Log 1/C (L5178Y [1]): 5.47
- Log 1/C (L5178Y [2]): 3.83

SMILES: CC(=O)Nc1ccc(Cc2cnc(N)nc2N)cc1[N+](=O)[O-]
- Log 1/C (L5178Y [1]): 5.11
- Log 1/C (L5178Y [2]): 3.2

SMILES: CCCCCCOc1ccc(Cc2cnc(N)nc2N)cc1
- Log 1/C (L5178Y [1]): 5.47
- Log 1/C (L5178Y [2]): 5.48

SMILES: Nc1ncc(Cc2ccc([N+](=O)[O-])cc2)c(N)n1
- Log 1/C (L5178Y [1]): 5.18
- Log 1/C (L5178Y [2]): 3.67

SMILES: CC(=O)Nc1ccc(Cc2cnc(N)nc2N)cc1
- Log 1/C (L5178Y [1]): 5.12
- Log 1/C (L5178Y [2]): 3.23

SMILES: Nc1ncc(Cc2ccc(Cl)cc2)c(N)n1
- Log 1/C (L5178Y [1]): 5.37
- Log 1/C (L5178Y [2]): 4.56

SMILES: Nc1ncc(Cc2ccc(F)cc2)c(N)n1
- Log 1/C (L5178Y [1]): 5.48
- Log 1/C (L5178Y [2]): 3.9

SMILES: Nc1ncc(Cc2ccc(O)c(O)c2)c(N)n1
- Log 1/C (L5178Y [1]): 5.06
- Log 1/C (L5178Y [2]): 4.94

SMILES: COc1ccc(Cc2cnc(N)nc2N)cc1C(F)(F)F
- Log 1/C (L5178Y [1]): 5.85
- Log 1/C (L5178Y [2]): 4.39
